# Assay results from different studies.
# Target: Serine/threonine-protein kinase pim-3 (PIM3, Homo sapiens, UniProt Q86V86)
Compound,effect on,action,method,tested at,measurement,result
Cc1cc(C)c(-n2ccn3nc(-c4cccnc4)cc23)cc1NC(=O)c1cc(C#N)cc(S(F)(F)(F)(F)F)c1,cell-free assay,,competition with immobilised ligand,0.1 µM,remaining binding,83.1%
CCCS(=O)(=O)Nc1ccc(F)c(C(=O)c2c[nH]c3ncc(-c4ccc(Cl)cc4)cc23)c1F,enzyme activity,inhibitor,,1 µM,inhibition,< 10%
CC1=C(C#N)C(c2ccc3c(c2)c(NC(=O)c2ccccc2C)nn3C)C(C#N)=C(C)N1,cell-free assay,,competition with immobilised ligand,1 µM,remaining binding,100%
Cn1c2c(c3ccc(Cl)c(Cl)c31)C(C#N)C1(CCNCC1)NC2=O (racemic),thermal stability,,DSF,10 µM,ΔTm,> 8 °C
Oc1cccc(-c2nc(N3CCOCC3)c3oc4ncccc4c3n2)c1,enzyme activity,inhibitor,,10 µM,remaining activity,41%
O=C1NC(=O)c2cc(Nc3ccc(F)cc3)c(Nc3ccc(F)cc3)cc21,cell-free assay,,,0.5 µM,remaining signal,105%
Cc1ccc(C(=O)NCc2ccsc2)cc1C#Cc1cn(C(C)C)c2ncnc(N)c12,enzyme activity,inhibitor,,1 µM,activity vs control,85%
COc1cc(Nc2cnc(C#N)c(O[C@H](C)CN(C)C)n2)ncc1-c1cnn(C)c1,enzyme activity,inhibitor,radiometric,10 µM,remaining activity,17%
CC(=O)C1=C(C)N(c2cccc(C(F)(F)F)c2)C(=O)N[C@@H]1c1ccc(C#N)nc1,cell-free assay,,competition with immobilised ligand,1 µM,remaining binding,100%
Nc1ncnc2occ(-c3ccc(NC(=O)Nc4cc(C(F)(F)F)ccc4F)cc3)c12,cell-free assay,inhibitor,,20 µM,remaining signal,79%
O=C(Nc1cnn(-c2csc(C(=O)NC3COC3)c2)c1)Nc1ccccc1Cl,enzyme activity,inhibitor,,5 µM,remaining activity,61.2%
CNC(=O)c1cc(Oc2ccc(NC(=O)Nc3ccc(Cl)c(C(F)(F)F)c3)cc2)ccn1,enzyme activity,inhibitor,,0.3 µM,inhibition,-12%
COc1cc2c(N3CCN(C(=O)Nc4ccc(OC(C)C)cc4)CC3)ncnc2cc1OCCCN1CCCCC1,cell-free assay,,,0.5 µM,remaining signal,100%
Cc1cnc(NC2CCOCC2)nc1-n1cnc(C(=O)NC(CN)c2cc(F)cc(Cl)c2)c1 (stereo not shown),enzyme activity,inhibitor,radiometric,1 µM,remaining activity,95%
Nc1nc(Nc2ccccc2)sc1C(=O)c1c(F)cccc1F,enzyme activity,inhibitor,,10 µM,remaining activity,69%
CCC(=O)N[C@H]1CC[C@@H](C(=O)N(C)c2ccc(-c3nc4ccccc4o3)cc2)C1,cell-free assay,,competition with immobilised ligand,1 µM,remaining binding,100%
O=C(CSc1nc2nccnc2c(=O)n1CCc1ccccc1)Nc1nccs1,enzyme activity,inhibitor,,10 µM,inhibition,-7%
O=C(NCc1ncc(C(F)(F)F)cc1Cl)c1ccc2c(c1)C1(CCS(=O)(=O)CC1)[C@H](C1CC1)N2S(=O)(=O)c1ccc(F)cc1,cell-free assay,,competition with immobilised ligand,1 µM,remaining binding,100%
N#CCCc1ccc2c(c1)-c1[nH]c3ccc([N+](=O)[O-])cc3c1CC(=O)N2,cell-free assay,,,0.5 µM,remaining signal,70.9%
CN(c1ncccc1CNc1nc(Nc2ccc3c(c2)CC(=O)N3)ncc1C(F)(F)F)S(C)(=O)=O,enzyme activity,inhibitor,,1 µM,inhibition,21.2%
O=C(O)[C@H]1[C@H](Cn2nnc3ccccc3c2=O)CC[C@@H]1C(=O)c1ccc(OCCC2CCOCC2)cc1,cell-free assay,,competition with immobilised ligand,1 µM,remaining binding,86%
Cc1cc(NC(=O)c2cccc3cc(-c4cccc5[nH]nc(N)c45)ccc23)ccc1F,enzyme activity,inhibitor,,0.1 µM,activity vs control,113%
CCCOc1ccc(OC)c(F)c1C(=O)c1ccc(C(=O)N[C@@H]2CNC[C@H]2NC(=O)c2ccc3[nH]ncc3c2)cc1,enzyme activity,inhibitor,,10 µM,remaining activity,97%
Cc1cc(-n2nc(Cc3cc(F)cc(C(F)(F)F)c3)nc2C)ccc1C(N)=O,cell-free assay,,competition with immobilised ligand,1 µM,remaining binding,100%
CC(C)(C)c1nc2c(s1)c1nc(N)ncc1c1ccc(NS(=O)(=O)c3c(F)cccc3F)c(F)c12,enzyme activity,inhibitor,radiometric,1 µM,remaining activity,105%
CS(=O)(=O)NCC[C@H](NC(=O)c1cncc2c1cnn2-c1ccc(F)cc1)c1ccnc(S(C)(=O)=O)c1,cell-free assay,,competition with immobilised ligand,1 µM,remaining binding,100%
CCN(CC)c1ccc(C2=NNC(=O)CC2C)cc1[N+](=O)[O-] (stereo not shown),enzyme activity,inhibitor,,10 µM,remaining activity,96%
COc1cc(Cl)c(C(=O)N[C@@H](CN[C@H]2CC[C@@H](N)CC2)Cc2ccc(C#N)cc2)cc1-c1ccc(CN[C@H](C)c2ccc(C)cc2)o1,enzyme activity,inhibitor,,1 µM,remaining activity,84%
